Data published in ChEMBL document CHEMBL3243939, “Derivatives of 1,3-disubstituted 2,4(1H,3H)-quinazolinediones as possible peripheral vasodilators or antihypertensive agents” (1979).
Converted amounts (≈) assume the structure as drawn.

Columns and labels:
Canis familiaris = test: Vasodilatory activity in dog assessed as increase of femoral blood flow by 100 mL/min administered as intraarterially; assay type: functional, Canis lupus familiaris
How it was run: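 Pentobarbital-anesthetized dogs with an electromagnetic flowmeter sensor around a femoral artery. Compound was injected intraarterially through a branch vessel at increasing doses, and the peak flow increase after each dose was recorded. ED100, the dose raising flow 100 mL/min above control, was extrapolated from the dose-response curve.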

Rattus norvegicus = test: Antihypertensive activity in Wistar rat assessed as decrease of systolic blood pressure at 31 mg/kg, po up to 8 hrs; assay type: functional, Artery
How it was run: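 Renal hypertension in female Wistar rats: figure-of-eight ligature on one kidney, other kidney removed. Rats with systolic pressure above 160 mmHg used, groups of ten. Tail-cuff occlusion with pulse detector measured systolic pressure before and 2, 4, 6, 8 h after a 31 mg/kg oral dose. Value is the mean decrease over 8 h ± standard error.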

Oryctolagus cuniculus = organism: Oryctolagus cuniculus; test: Blockade of alpha-adrenergic receptor in rabbit aortic strips assessed as reduction of epinephrine-induced response
How it was run: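 Rabbit aortic strip sensitized by repeated exposure to 0.01 mcg/mL epinephrine. Responses to this concentration were compared before and after 200 s incubation with rising compound concentrations. Percent blockade was calculated at each concentration. ED50, the concentration blocking the response by 50%, was extrapolated from the concentration-response curve.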

| ED50 (Oryctolagus cuniculus) | SMILES | ED100 (Canis familiaris) | Activity (Rattus norvegicus) |
| --- | --- | --- | --- |
| 0.64 µg/mL | CN(C)CCCN1C(=O)C(CCCCCCCN2CCN(c3ccccc3)CC2)C(=O)c2ccccc21.CO.O=C(O)C(=O)O (configuration not stated) | 205 µg | 12 mmHg |
| – | COc1ccc(Cc2nccc3cc(OC)c(OC)cc23)cc1OC [PAPAVERINE] | 1825 µg | – |
| 0.03 µg/mL (≈ 0.107 µM) | Cc1ccc(N(CC2=NCCN2)c2cccc(O)c2)cc1 [PHENTOLAMINE] | 117 µg | 45 mmHg |
